The subject of data set [1] is OT, V1a, V1b, V2 receptors. Conditions: cited from earlier work.
In data set [2] the test system is OT, V1a, V1b, V2 receptors. Conditions: cited from earlier work. This is another data set of the same source.
Data set [3] deals with OT, V1a, V1b, V2 receptors. Conditions: cited from earlier work. This is another data set of the same source.
The nature of data set [4]: Human serum stability assay. The format is in vitro ADME. In a few lines:
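Peptides were spiked into human serum. Aliquots were withdrawn at 1, 2, 3, 4, 12, 24 and 48 h and analysed by RP-HPLC and LCMS.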

The next data set addresses rat V1aR. The note with it: read-out: Ki at rat V1aR; ref Chini et al.([38]); cited from earlier work.
For a further data set, the target named is human V1aR. The note with it: read-out: Ki at human V1aR, cited from earlier work.
Another data set addresses human V2R. Conditions: read-out: Ki at human V2R; ref Chini et al.([38]); cited from earlier work.
The target in the next data set is rat V2R. The note with it: read-out: Ki at rat V2R; ref Chini et al.([38]); cited from earlier work.
A further data set deals with mouse V2R. Conditions: read-out: Ki at mouse V2R; ref Chini et al.([38]); cited from earlier work.
Another data set has as its target T1, human OTR (Homo sapiens, UniProt P30559).
T1 sequence (P30559 1-389): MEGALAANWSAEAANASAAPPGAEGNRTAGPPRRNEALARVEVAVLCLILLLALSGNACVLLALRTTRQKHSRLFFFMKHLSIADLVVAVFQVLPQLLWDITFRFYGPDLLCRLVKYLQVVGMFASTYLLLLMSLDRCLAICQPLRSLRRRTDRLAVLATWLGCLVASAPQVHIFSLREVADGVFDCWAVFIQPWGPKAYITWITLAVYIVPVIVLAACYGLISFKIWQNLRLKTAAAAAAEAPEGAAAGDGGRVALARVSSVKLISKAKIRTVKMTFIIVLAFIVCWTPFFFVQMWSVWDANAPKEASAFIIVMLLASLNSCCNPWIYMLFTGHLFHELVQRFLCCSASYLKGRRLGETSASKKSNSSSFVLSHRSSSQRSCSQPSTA
Conditions: read-out: Ki at human OTR; ref Chini et al.([38]); cited from earlier work.

A further data set addresses rat OTR. Conditions: read-out: Ki at rat OTR; ref Chini et al.([38]); cited from earlier work.
The next data set addresses human V1bR. Conditions: read-out: Ki at human V1bR; ref Chini et al.([38]); cited from earlier work.
The next data set has as its target rat V1bR. Conditions: read-out: Ki at rat V1bR; ref Chini et al.([38]); cited from earlier work.
The mark [5] stands for this setting: human, ref [37], [38], [41], [48], [49], [63], [96]–[99].
[6] abbreviates: mouse, ref [37], [38], [41], [48], [49], [63], [96]–[99].
[7] abbreviates: rat, ref [37], [38], [41], [48], [49], [63], [96]–[99].

Consider 15 molecules from publication PMC5892705 (Science signaling, 2017).

Where two headings read alike, the source gives them in different places.

Consider `N=C(N)NCCC[C@H](NC(=O)[C@@H]1CCCN1C(=O)[C@@H]1CSSC[C@H](N)C(=O)N[C@@H](Cc2ccc(O)cc2)C(=O)N[C@@H](Cc2ccccc2)C(=O)N[C@@H](CCC(N)=O)C(=O)N[C@@H](CC(N)=O)C(=O)N1)C(=O)NCC(N)=O` [AVP, arginine-vasopressin], for which the Selectivity entry in data set [1], in [2] and in data set [3] was “unselective” each time.
As for `CC[C@H](C)[C@@H]1NC(=O)[C@H](Cc2ccc(O)cc2)NC(=O)[C@@H](N)CSSC[C@@H](C(=O)N2CCC[C@H]2C(=O)N[C@@H](CC(C)C)C(=O)NCC(N)=O)NC(=O)[C@H](CC(N)=O)NC(=O)[C@H](CCC(N)=O)NC1=O` [OT, Oxytocin], the half-life (usually how long it takes for the measured level to halve) in [4] was 12 h.
`COc1ccc(S(=O)(=O)N2c3ccc(Cl)cc3[C@](O)(c3ccccc3Cl)[C@@H]2C(=O)N2CCC[C@H]2C(N)=O)cc1OC` [SR49049]: the Ki (as a rule, a measure of affinity in units of concentration, obtained from inhibition or displacement) at rat V1aR was 2.2 nM.
`COc1ccc(S(=O)(=O)N2c3ccc(Cl)cc3[C@](O)(c3ccccc3Cl)[C@@H]2C(=O)N2CCC[C@H]2C(N)=O)cc1OC` [SR49059]: on human V1aR (ref Chini et al.([38])), the Ki was 0.9 nM.
Regarding `CCOc1ccc2c(c1)C1(CCC(OCCN3CCOCC3)CC1)C(=O)N2S(=O)(=O)c1ccc(C(=O)NC(C)(C)C)cc1OC` (stereo not shown) [SR121463], the Ki at human V2R is 4.1 nM; at rat V2R it was 1.5 nM; on mouse V2R, 11.2 nM.
Turning to `CCN(Cc1cccnc1)C(=O)c1ccc(Cl)c(C2(C)C(=O)N(Cc3ccc(OC)cc3OC)c3ccc(Cl)cc32)c1` (stereo not shown) [SSR126768], at human OTR, the Ki was 0.9 nM.
For the molecule Atosiban, the Selectivity result in [1] (setting [5]) is listed as “V1a preference”; in data set [2] (setting [6]), “OT selective”; in [3] (setting [7]), “unselective”.
For the molecule [Hmp1,Phe2,Ile3,Hgn4,Dab8]-VP [F-180], the Selectivity entry is given as “V1a preference” in data set [1] (setting [5]) and “unselective” in [3] (setting [7]). On human V1aR (ref Chini et al.([38])), the Ki was 11.7 nM.
For the molecule “[Phe2,Ile3,Hgn4,Orn(iPr)8]-VP [FE 202158]”, the Ki on human V1aR (selective agonist, ref [100], [101]) was 4.4 nM.
Regarding [Thr4,Gly7]-OT [T4G7-OT], the results for the Selectivity result in data set [1] (setting [5]), in [2] (setting [6]) and in data set [3] (setting [7]) were “OT preference”, “OT selective” and “OT selective”, respectively. The Ki on rat OTR is 1 nM.
On to d(CH2)5[D-Ile2,Ile4,Tyr9]-AVP, for which the Ki on human V1aR (ref Chini et al.([38])) was 3.7 nM.
With d(CH2)5[Tyr(Me)2]-AVP, the Ki at rat V1aR is 0.7 nM.
For dDAVP, the Ki on rat V2R is 0.3 nM.
Consider d[Cha4]-AVP, for which the Selectivity result in data set [1] (setting [5]) is listed as “V1b selective”; in data set [3] (setting [7]) it was “unselective”. In addition, the Ki at human V1bR was 1.2 nM.
Take d[Leu4, Lys8]-VP: at rat V1bR, the Ki is 1.2 nM.
